Experimental data published in ChEMBL document CHEMBL1142739, “Development of spin-labeled probes for adenosine receptors” (J Med Chem, 2005).

What was measured:
Adenosine receptor A2b [1] = target: T1, Adenosine receptor A2b (Homo sapiens, UniProt P29275); experiment: Inhibition of [3H]PSB-298 binding to adenosine A2b receptor
T1 sequence (P29275 whole entry): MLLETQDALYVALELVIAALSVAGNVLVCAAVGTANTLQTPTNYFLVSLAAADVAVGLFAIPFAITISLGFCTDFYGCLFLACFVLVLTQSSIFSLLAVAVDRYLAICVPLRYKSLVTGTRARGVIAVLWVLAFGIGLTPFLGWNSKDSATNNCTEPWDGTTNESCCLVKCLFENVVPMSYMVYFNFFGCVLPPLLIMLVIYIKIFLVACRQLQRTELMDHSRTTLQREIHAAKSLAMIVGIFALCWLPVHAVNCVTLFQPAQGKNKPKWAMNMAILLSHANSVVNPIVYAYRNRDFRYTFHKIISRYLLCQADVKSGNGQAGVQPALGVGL

Adenosine receptor A3 = target: T2, Adenosine receptor A3 (Homo sapiens, UniProt P0DMS8); experiment: Inhibition of [3H]PSB-11 binding to adenosine A3 receptor
T2 sequence (P0DMS8 whole entry): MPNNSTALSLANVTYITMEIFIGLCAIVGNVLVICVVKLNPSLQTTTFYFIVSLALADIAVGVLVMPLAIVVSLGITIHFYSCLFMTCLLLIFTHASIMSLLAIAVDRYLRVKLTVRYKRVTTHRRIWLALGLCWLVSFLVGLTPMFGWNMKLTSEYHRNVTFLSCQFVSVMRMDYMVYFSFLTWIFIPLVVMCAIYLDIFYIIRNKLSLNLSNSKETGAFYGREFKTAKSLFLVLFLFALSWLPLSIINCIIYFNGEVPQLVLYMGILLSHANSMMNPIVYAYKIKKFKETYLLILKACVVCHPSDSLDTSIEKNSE

Adenosine receptor A1 [2] = target: T3, Adenosine receptor A1 (Rattus norvegicus, UniProt P25099); experiment: Inhibition of [3H]CCPA binding to adenosine A1 receptor
T3 sequence (P25099 whole entry): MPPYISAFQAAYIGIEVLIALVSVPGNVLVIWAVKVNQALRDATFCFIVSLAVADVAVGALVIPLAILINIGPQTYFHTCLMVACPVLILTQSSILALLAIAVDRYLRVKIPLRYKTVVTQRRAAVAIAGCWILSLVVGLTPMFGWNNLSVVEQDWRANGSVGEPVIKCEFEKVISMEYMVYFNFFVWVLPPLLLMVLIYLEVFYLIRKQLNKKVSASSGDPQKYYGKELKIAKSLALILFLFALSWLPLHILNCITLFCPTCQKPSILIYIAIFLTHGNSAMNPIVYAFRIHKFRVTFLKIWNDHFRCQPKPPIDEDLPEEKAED
Method in brief: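 Radioligand competition assay; rat brain cortical membranes as the receptor source.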

Adenosine receptor A2a [3] = target: T4, Adenosine receptor A2a (Rattus norvegicus, UniProt P30543); experiment: Inhibition of [3H]MSX-2 binding to adenosine A2a receptor
T4 sequence (P30543 whole entry): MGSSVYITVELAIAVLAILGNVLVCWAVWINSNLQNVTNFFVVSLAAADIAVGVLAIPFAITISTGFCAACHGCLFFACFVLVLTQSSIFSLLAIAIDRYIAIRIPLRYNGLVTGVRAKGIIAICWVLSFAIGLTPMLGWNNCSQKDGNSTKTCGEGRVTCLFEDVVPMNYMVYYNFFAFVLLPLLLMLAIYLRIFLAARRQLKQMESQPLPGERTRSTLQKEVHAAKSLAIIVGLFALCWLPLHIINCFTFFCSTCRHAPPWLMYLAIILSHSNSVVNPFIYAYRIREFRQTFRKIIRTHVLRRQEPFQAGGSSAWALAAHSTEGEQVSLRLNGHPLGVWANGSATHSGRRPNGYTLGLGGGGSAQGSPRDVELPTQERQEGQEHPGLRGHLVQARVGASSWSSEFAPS

Adenosine receptor A1 [4] = target: T3, Adenosine receptor A1; experiment: Inhibition of [3H]R-PIA binding to adenosine A1 receptor
Method in brief: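 Competition binding on rat brain cortical membranes as the A1 source. Where no Ki was reached, percent inhibition of radioligand binding was reported at 1 or 10 µM test compound.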

Adenosine receptor A2a [5] = target: T4, Adenosine receptor A2a; experiment: Inhibition of [3H]NECA binding to adenosine A2a receptor
Method in brief: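 Competition binding on rat brain striatal membranes as the A2A source. Where no Ki was reached, percent inhibition of radioligand binding was reported at 1 or 10 µM test compound.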

Adenosine receptor A2b [6] = target: T1, Adenosine receptor A2b; experiment: Inhibition of [3H]ZM-241380 binding to adenosine A2b receptor
[7] = target: T5, Adenosine receptor A2b (Homo sapiens) (UniProt P29275); experiment: Percent inhibition of [3H]PSB-298 binding to adenosine A2b receptor at 10 uM
T5 sequence (whole entry): T1 sequence (P29275 whole entry)
Method in brief: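 Radioligand competition assay; membranes from CHO cells stably expressing the human receptor. Percent inhibition of radioligand binding is reported at the stated test concentration.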

[8] = target: T6, Adenosine receptor A3 (Homo sapiens) (UniProt P0DMS8); experiment: Percent inhibition of [3H]PSB-11 binding to adenosine A3 receptor at 10 uM
T6 sequence (whole entry): T2 sequence (P0DMS8 whole entry)
Method in brief: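 Radioligand competition assay; membranes from HEK cells stably expressing the human receptor. Percent inhibition of radioligand binding is reported at the stated test concentration.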

Ki (Adenosine receptor A1 [4]) [µM]	Ki (Adenosine receptor A2a [5]) [µM]	Ki (Adenosine receptor A2b [6]) [µM]	SMILES	Ki (Adenosine receptor A2b [1]) [µM]	Ki (Adenosine receptor A3) [µM]	Ki (Adenosine receptor A1 [2]) [µM]	Ki (Adenosine receptor A2a [3]) [µM]	inhibition [7] [%]	inhibition [8] [%]
			CCCn1c(=O)c2nc(C3CC(C)(C)N([O])C(C)(C)C3)[nH]c2n(CCC)c1=O	> 10	~10	0.16	6.75		
0.0087	0.511		CCCn1c(=O)c2[nH]c(C3CCCC3)nc2n(Cc2ccccc2)c1=O		0.0546				
		0.0053	CCCCn1c(=O)[nH]c2[nH]c(-c3ccc(OCC(=O)Nc4ccc(CC(=O)O)cc4)cc3)nc2c1=O		0.676	0.041	0.479		
			CCCn1c(=O)c2nc(C3CCCC3)[nH]c2n(CC2=CC(C)(C)N([O])C2(C)C)c1=O	> 1	1.7	0.00547	8.78	23	
			CCCn1c(=O)c2nc(C3=CC(C)(C)N([O])C3(C)C)[nH]c2n(CCC)c1=O	3.1	~10	0.00823	3.8		47
